Measured values reported in ChEMBL document CHEMBL3414525, “Macrocyclic compounds as anti-cancer agents: design and synthesis of multi-acting inhibitors against HDAC, FLT3 and JAK2” (Eur J Med Chem, 2015).
Active and inactive are the calls of the source. The rule behind the calls is not given here.

Columns and labels:
[1] = target: T1, Receptor-type tyrosine-protein kinase FLT3 (Homo sapiens, UniProt P36888); test: Inhibition of human recombinant FLT3 after 1 hr by LanthaScreen assay platform
T1 sequence (P36888 whole entry): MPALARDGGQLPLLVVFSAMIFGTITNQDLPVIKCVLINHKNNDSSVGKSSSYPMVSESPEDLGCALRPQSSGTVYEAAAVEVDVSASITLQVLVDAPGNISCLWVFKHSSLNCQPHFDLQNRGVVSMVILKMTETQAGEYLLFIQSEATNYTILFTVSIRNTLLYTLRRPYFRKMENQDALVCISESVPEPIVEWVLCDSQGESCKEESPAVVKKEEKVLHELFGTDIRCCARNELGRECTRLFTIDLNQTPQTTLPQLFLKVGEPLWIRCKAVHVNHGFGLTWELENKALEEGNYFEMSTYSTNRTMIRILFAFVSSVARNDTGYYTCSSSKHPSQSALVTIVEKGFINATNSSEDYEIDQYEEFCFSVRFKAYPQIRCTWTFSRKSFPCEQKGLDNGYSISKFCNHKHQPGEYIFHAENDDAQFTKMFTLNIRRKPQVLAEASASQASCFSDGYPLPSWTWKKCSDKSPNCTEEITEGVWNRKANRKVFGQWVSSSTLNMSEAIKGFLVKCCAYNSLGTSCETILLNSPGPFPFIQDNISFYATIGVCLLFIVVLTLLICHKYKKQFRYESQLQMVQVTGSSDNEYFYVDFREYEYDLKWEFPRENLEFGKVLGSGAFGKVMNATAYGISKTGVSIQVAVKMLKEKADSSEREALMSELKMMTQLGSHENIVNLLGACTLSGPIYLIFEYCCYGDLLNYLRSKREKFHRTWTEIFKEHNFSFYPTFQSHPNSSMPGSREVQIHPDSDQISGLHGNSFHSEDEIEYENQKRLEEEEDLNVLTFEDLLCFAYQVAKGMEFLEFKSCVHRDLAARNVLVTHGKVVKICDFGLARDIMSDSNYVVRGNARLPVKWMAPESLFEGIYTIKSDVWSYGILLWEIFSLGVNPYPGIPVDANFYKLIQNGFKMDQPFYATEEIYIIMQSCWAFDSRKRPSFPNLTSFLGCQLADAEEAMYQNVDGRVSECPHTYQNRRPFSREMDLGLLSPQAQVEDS
Method in brief: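 TR-FRET binding format. Recombinant FLT3 incubated 1 h at room temperature with Eu-anti-His antibody, Alexa Fluor 647-labelled kinase tracer 236 and varied compound concentrations. Signal read as the 665/615 nm emission ratio. Values are means ± SD of three independent experiments.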

[2] = target: T2, Tyrosine-protein kinase JAK2 (Homo sapiens, UniProt O60674); test: Inhibition of human recombinant JAK2 using Z'LYTETry6 peptide substrate after 1 hr by microplate reader
[3] = target: Histone deacetylase; test: Inhibition of HDAC (unknown origin) using Fluor de Lys substrate after 2 hrs by microplate reader; type: protein assay, Homo sapiens
[4] = Antiproliferative activity against human HL60 cells assessed as growth inhibition after 48 hrs by CellTiter-Glo assay; type: functional; conditions: HL-60, 48 h
[5] = test system: MV4-11; test: Antiproliferative activity against human MV4-11 cells assessed as growth inhibition after 48 hrs by CellTiter-Glo assay; type: functional; conditions: MV4-11, 48 h
[6] = test system: K562; test: Antiproliferative activity against human K562 cells assessed as growth inhibition after 48 hrs by CellTiter-Glo assay; type: functional; conditions: K562, 48 h
[7] = test system: HEL; test: Antiproliferative activity against human HEL cells assessed as growth inhibition after 48 hrs by CellTiter-Glo assay; type: functional
[8] = Antiproliferative activity against human HCT116 cells assessed as growth inhibition after 48 hrs by SRB assay; type: functional; conditions: HCT-116, 48 h
[9] = test system: MCF7; test: Antiproliferative activity against human MCF7 cells assessed as growth inhibition after 48 hrs by SRB assay; type: functional; conditions: MCF7, 48 h
[10] = test system: MDA-MB-435; test: Antiproliferative activity against human MDA-MB-435 cells assessed as growth inhibition after 48 hrs by SRB assay; type: functional; conditions: MDA-MB-435, 48 h
[11] = test system: NCI-H460; test: Antiproliferative activity against human NCI-H460 cells assessed as growth inhibition after 48 hrs by SRB assay; type: functional; conditions: NCI-H460, 48 h
[12] = Antiproliferative activity against human OVCAR5 cells assessed as growth inhibition after 48 hrs by SRB assay; type: functional; conditions: OVCAR-5, 48 h
[13] = target: Histone deacetylase (Homo sapiens) (UniProt Q13547+O15379+Q9UBN7+Q92769+Q9UQL6+Q8WUI4+Q9BY41+Q96DB2+P56524+Q9UKV0+Q969S8); test: Induction of HDAC-mediated histone H3 acetylation in human MV4-11 cells after 24 hrs by Western blot analysis; type: cell-based
Method in brief: (§1)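 Cells plated at 0.2 × 10⁶ per mL with or without varied compound concentrations, incubated 24 h, then lysed in whole-cell lysis buffer. Total extracts run on SDS-PAGE and western blotted with antibodies to acetyl-histone H3, acetyl-tubulin, tubulin, phospho-FLT3 Y591, phospho-JAK2 Y1007/1008, phospho-STAT5 Y694 and phospho-AKT T308. HRP-labelled secondary antibodies used for detection.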

[14] = target: Tubulin (Homo sapiens) (UniProt P68371+Q9H4B7+P0DPH7+P68366+Q13509+Q71U36+P04350+Q3ZCM7+P07437+P68363+Q9BQE3+Q6PEY2+Q13885+Q9BVA1+Q9BUF5); test: Induction of tubulin acetylation in human MV4-11 cells after 24 hrs by Western blot analysis; type: cell-based; method in brief: as §1
[15] = target: T2, Tyrosine-protein kinase JAK2; test: Decrease in JAK2 phosphorylation in human HEL cells at 0.1 to 0.5 uM after 24 hrs by Western blot analysis; type: cell-based; method in brief: as §1
[16] = test system: MV4-11; test: Inhibition of STAT5 phosphorylation in human MV4-11 cells after 24 hrs by Western blot analysis; type: cell-based; method in brief: as §1
[17] = test system: MV4-11; test: Inhibition of AKT phosphorylation in human MV4-11 cells after 24 hrs by Western blot analysis; type: cell-based; method in brief: as §1
[18] = target: Receptor-type tyrosine-protein kinase FLT3 (Homo sapiens) (UniProt P36888); conditions: HEL, 0.1 to 0.5 uM

T2 sequence (O60674 whole entry): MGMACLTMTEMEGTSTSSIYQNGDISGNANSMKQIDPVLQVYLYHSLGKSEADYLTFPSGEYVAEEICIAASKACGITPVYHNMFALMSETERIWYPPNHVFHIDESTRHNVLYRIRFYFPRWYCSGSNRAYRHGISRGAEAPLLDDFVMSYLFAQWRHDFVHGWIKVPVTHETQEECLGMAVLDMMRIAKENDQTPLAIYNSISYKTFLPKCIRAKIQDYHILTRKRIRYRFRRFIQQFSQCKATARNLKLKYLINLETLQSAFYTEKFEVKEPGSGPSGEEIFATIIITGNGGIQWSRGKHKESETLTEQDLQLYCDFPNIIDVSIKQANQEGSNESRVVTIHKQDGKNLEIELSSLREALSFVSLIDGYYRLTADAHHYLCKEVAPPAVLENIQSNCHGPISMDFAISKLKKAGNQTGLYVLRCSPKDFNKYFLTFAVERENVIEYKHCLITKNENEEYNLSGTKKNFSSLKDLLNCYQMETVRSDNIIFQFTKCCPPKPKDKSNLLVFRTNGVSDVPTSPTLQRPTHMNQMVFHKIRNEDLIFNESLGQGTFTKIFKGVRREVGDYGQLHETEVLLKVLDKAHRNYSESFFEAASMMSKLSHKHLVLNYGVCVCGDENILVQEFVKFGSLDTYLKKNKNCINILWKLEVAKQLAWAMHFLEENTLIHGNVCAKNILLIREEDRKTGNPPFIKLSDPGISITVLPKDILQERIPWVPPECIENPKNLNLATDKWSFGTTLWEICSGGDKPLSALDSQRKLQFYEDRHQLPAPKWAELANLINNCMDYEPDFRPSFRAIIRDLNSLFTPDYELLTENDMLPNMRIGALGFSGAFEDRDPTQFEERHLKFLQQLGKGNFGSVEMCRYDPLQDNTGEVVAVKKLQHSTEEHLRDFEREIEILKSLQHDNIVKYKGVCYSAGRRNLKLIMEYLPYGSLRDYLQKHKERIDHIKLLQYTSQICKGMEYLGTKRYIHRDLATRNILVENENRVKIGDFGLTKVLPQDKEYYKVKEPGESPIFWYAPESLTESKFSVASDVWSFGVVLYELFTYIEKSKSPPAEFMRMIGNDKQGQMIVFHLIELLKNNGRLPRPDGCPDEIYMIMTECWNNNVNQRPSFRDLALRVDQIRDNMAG

| Structure (SMILES) | IC50 [1] [nM] | IC50 [2] [nM] | IC50 [3] [nM] | GI50 [4] [nM] | GI50 [5] [nM] | GI50 [6] [nM] | GI50 [7] [nM] | GI50 [8] [nM] | GI50 [9] [nM] | GI50 [10] [nM] | GI50 [11] [nM] | GI50 [12] [nM] | Activity [13] | Activity [14] | inhibition [15] | inhibition [16] | inhibition [17] | inhibition [18] |
| --- | --- | --- | --- | --- | --- | --- | --- | --- | --- | --- | --- | --- | --- | --- | --- | --- | --- | --- |
| O=C(CCCCCCC(=O)Nc1ccccc1)NO [VORINOSTAT] | > 10000 | > 10000 | – | – | – | – | – | – | – | – | – | – | – | – | – | – | – | – |
| O=C(CCCCN1C/C=C/COCc2cccc(c2)-c2ccnc(n2)Nc2cccc(c2)C1)NO | 218 | 392 | 158 | 2050 | 370 | 1830 | 490 | 810 | 1070 | 1880 | 1420 | 1130 | – | – | – | – | – | – |
| O=C(CCCCN1C/C=C/CCOc2cccc(c2)-c2ccnc(n2)Nc2cccc(c2)C1)NO | 180 | 293 | 251 | 3030 | 660 | 2450 | 510 | 1530 | 1130 | 2720 | 1770 | 1220 | – | – | – | – | – | – |
| O=C(CCCCCCC(=O)N1C/C=C/CCOc2cccc(c2)-c2ccnc(n2)Nc2cccc(c2)C1)NO | 1260 | 558 | 310 | 6730 | 5890 | 4790 | 5250 | – | – | – | – | – | – | – | – | – | – | – |
| O=C(CCCCCCC(=O)N1C/C=C/COCc2cccc(c2)-c2ccnc(n2)Nc2cccc(c2)C1)NO | 833 | 684 | 293 | 2870 | 1410 | 4390 | 5030 | – | – | – | – | – | – | – | – | – | – | – |
| O=C(CCCCCCCC(=O)N1C/C=C/CCOc2cccc(c2)-c2ccnc(n2)Nc2cccc(c2)C1)NO | – | – | 355 | 1950 | – | 2020 | 6260 | – | – | – | – | – | – | – | – | – | – | – |
| O=C(CCCCC(=O)N1C/C=C/CCOc2cccc(c2)-c2ccnc(n2)Nc2cccc(c2)C1)NO | 556 | 246 | 848 | 1270 | 1010 | 1440 | 2110 | 1590 | 2090 | 2410 | 2250 | 1520 | – | – | – | – | – | – |
| O=C(CCCCCCN1C/C=C/COCc2cccc(c2)-c2ccnc(n2)Nc2cccc(c2)C1)NO | 217 | 613 | 159 | 900 | 320 | 940 | 700 | 900 | 1130 | 1500 | 1190 | 1420 | – | – | – | – | – | – |
| O=C(CCCCCCN1C/C=C/CCOc2cccc(c2)-c2ccnc(n2)Nc2cccc(c2)C1)NO | 87 | 686 | 87 | 1030 | 270 | 1020 | 340 | 820 | 950 | 1770 | 1070 | 1220 | Dose-dependent effect | Dose-dependent effect | Active | Dose-dependent effect | Dose-dependent effect | Dose-dependent effect |
| O=C(CCCCCN1C/C=C/COCc2cccc(c2)-c2ccnc(n2)Nc2cccc(c2)C1)NO | 288 | 594 | 123 | 2300 | 520 | 2090 | 680 | – | – | – | – | – | – | – | – | – | – | – |
| CN1C/C=C/CCOc2cccc(c2)-c2ccnc(n2)Nc2cccc(c2)C1 [ZOTIRACICLIB] | 42 | 170 | – | 1130 | 660 | 1230 | 790 | – | – | – | – | – | – | – | – | – | – | – |
| O=C(CCCCC(=O)N1C/C=C/COCc2cccc(c2)-c2ccnc(n2)Nc2cccc(c2)C1)NO | 221 | 547 | 402 | 4430 | 2060 | 4970 | 2940 | – | – | – | – | – | – | – | – | – | – | – |
| O=C(CCCCCCCC(=O)N1C/C=C/COCc2cccc(c2)-c2ccnc(n2)Nc2cccc(c2)C1)NO | 272 | 835 | 334 | 1660 | 780 | 2640 | 4780 | – | – | – | – | – | – | – | – | – | – | – |
| O=C(CCCCCN1C/C=C/CCOc2cccc(c2)-c2ccnc(n2)Nc2cccc(c2)C1)NO | 108 | 1040 | 152 | 2620 | 530 | 2320 | 2260 | 1330 | 1320 | 2630 | 1600 | 1420 | – | – | – | – | – | – |
